Published values gathered from unrelated publications.
Protocols differ between the studies behind these lines.
Organism: Staphylococcus aureus
Observed: microbial growth

SMILES | test | system | conditions | MIC
COc1ccc(NCc2ccc(Oc3ccccn3)cc2)cc1 |  |  |  | > 3.1 µg/mL
CCS(=O)(=O)c1cccc(-c2cc(C(=O)NC3CCN(C)CC3)c(C)c3[nH]c4ncc(C)cc4c23)c1 |  | NCTC8325 |  | > 30 µM
CN(C)c1ccc(-c2nc3ccccc3[nH]2)cc1 | broth dilution | ATCC29213 MSSA |  | 64 µg/mL
CNC(=O)c1ccc2c(c1)NC(=O)/C2=C(\Nc1cccc(CN(C)C)c1)c1ccccc1 |  | NCTC8325 |  | > 30 µM
CC(C)Oc1c(NC(=O)c2ccc(NC(=O)[C@H](CC(N)=O)NC(=O)c3ccc(NC(=O)c4cc(=O)c(O)c[nH]4)cc3)cc2)ccc(C(=O)Nc2ccc(C(=O)O)cc2)c1O |  | ATCC29213 |  | > 64 µg/mL
C/C=C(\C)c1cc(OC(=O)c2c(O)c(C)c(O)c(Cl)c2/C(C)=C/C)c(C)c(O)c1C(=O)O | broth dilution | 745524 |  | 32 µg/mL
O=C(Nc1ccccc1F)c1ccccc1O | broth dilution | ATCC29213 |  | 32 µg/mL
O=C(O)CN1C(=O)/C(=C/c2ccc(-c3ccc(N(c4ccccc4)c4ccccc4)cc3)cc2)SC1=S | broth dilution | ATCC43300 |  | 3.9 µg/mL
CC[C@H](CO)Nc1nc(NCc2ccccc2)c2ncn(C(C)C)c2n1 |  | NCTC8325 |  | > 30 µM
CN[C@H](CC(C)C)C(=O)N[C@H]1C(=O)N[C@@H](CC(N)=O)C(=O)N[C@H]2C(=O)N[C@H]3C(=O)N[C@H](C(=O)N[C@H](C(=O)O)c4cc(O)cc(O)c4-c4cc3ccc4O)[C@H](O)c3ccc(c(Cl)c3)Oc3cc2cc(c3O[C@@H]2O[C@H](CO)[C@@H](O)[C@H](O)[C@H]2O[C@H]2C[C@](C)(N)[C@H](O)[C@H](C)O2)Oc2ccc(cc2Cl)[C@H]1O | broth dilution | ATCC6538 |  | 0.49 µg/mL
COc1cccc2cc(-c3nc([C@H]4CC[C@H](C(=O)O)CC4)n4ncnc(N)c34)[nH]c12 |  | NCTC8325 |  | > 30 µM
CC1(C)S[C@@H]2[C@H](NC(=O)[C@H](N)c3ccccc3)C(=O)N2[C@H]1C(=O)O | broth dilution | 745524 |  | 4 µg/mL
Clc1ccc(Cn2c(-c3ccc(Cl)cc3)nc3ccccc32)cc1 | broth dilution | ATCC29213 MSSA |  | 8 µg/mL
CN1CCN=C1c1ccc(NC(=O)c2ccc(C(=O)Nc3ccc(C4=NCCN4C)cc3)cc2)cc1 |  |  |  | 8 µg/mL
CC(C)Oc1c(NC(=O)c2ccc(NC(=O)[C@H](CC(N)=O)NC(=O)c3ccc(NC(=O)c4ccc(N)cc4)cc3)cc2)ccc(C(=O)Nc2ccc(C(=O)O)cc2)c1O |  | ATCC29213 |  | > 64 µg/mL
C=CCn1c(-c2ccc([N+](=O)[O-])cc2)nc2ccccc21 | broth dilution | ATCC29213 MSSA |  | 32 µg/mL
FC(F)c1nc2ccccc2n1-c1nc(N2CCOCC2)nc(N2CCOCC2)n1 |  | NCTC8325 |  | > 30 µM
CC[C@H]1OC(=O)[C@H](C)[C@@H](O[C@H]2C[C@@](C)(OC)[C@@H](O)[C@H](C)O2)[C@H](C)[C@@H](O[C@@H]2O[C@H](C)C[C@H](N(C)C)[C@H]2O)[C@](C)(O)C[C@@H](C)C(=O)[C@H](C)[C@@H](O)[C@]1(C)O |  | 129 | clinical isolate | > 100 µM
CSc1ccc(-c2nc3ccccc3[nH]2)cc1 | broth dilution | ATCC29213 MSSA |  | 16 µg/mL
C/C=C(\C)c1cc(O)c(C)c(OC(=O)c2c(C)c(Cl)c(O)c(Cl)c2O)c1 | broth dilution | 16339 |  | 8 µg/mL
O=C(O)c1cn(C2CC2)c2cc(N3CCNCC3)c(F)cc2c1=O | broth dilution | ATCC25923 |  | 0.49 µg/mL

SMILES | test | system | conditions | MIC
CN[C@H](CC(C)C)C(=O)N[C@H]1C(=O)N[C@@H](CC(N)=O)C(=O)N[C@H]2C(=O)N[C@H]3C(=O)N[C@H](C(=O)N[C@H](C(=O)O)c4cc(O)cc(O)c4-c4cc3ccc4O)[C@H](O)c3ccc(c(Cl)c3)Oc3cc2cc(c3O[C@@H]2O[C@H](CO)[C@@H](O)[C@H](O)[C@H]2O[C@H]2C[C@](C)(N)[C@H](O)[C@H](C)O2)Oc2ccc(cc2Cl)[C@H]1O | broth dilution | 745524 |  | 1 µg/mL
Cc1cc(=O)[nH]n1C(=O)c1ccc(-n2c(C)ccc2C)cc1 | broth dilution | ATCC11632 | 18 h | 125 µg/mL
CC1CCN(CCCN2/C(=C/c3cc[n+](C)c4ccccc34)Sc3ccccc32)CC1.[I-] | broth dilution | ATCCBAA44 |  | 2 µg/mL
C[C@@H](O)[C@H]1C(=O)N2C(C(=O)O)=C(S[C@@H]3CN[C@H](C(=O)N(C)C)C3)[C@H](C)[C@H]12 |  | MRSA |  | 32 µg/mL
COCCCNC(=N)c1ccc(NC(=O)c2ccc(C(=O)Nc3ccc(C(=N)NCCCOC)cc3)cc2)cc1 |  |  |  | 4 µg/mL
COC(=O)c1sc(C(C)(C)C)cc1NC(=O)Nc1ccc(C)cc1 |  | NCTC8325 |  | > 100 µM
CCCCCCCCCCCC(=O)Oc1c(C)c(O)c(C(=O)/C=C/c2ccccc2)c(OC)c1C | broth dilution | ATCC25923 |  | 5000 µg/mL
O=C(O)c1cn(C2CC2)c2cc(N3CCNCC3)c(F)cc2c1=O | broth dilution | ATCC29213 MSSA |  | 8 µg/mL
CCn1cc(C(=O)O)c(=O)c2cc(F)c(N3CCNCC3)cc21 | broth dilution | ATCC6538 |  | 2 µM
Cc1cc(C(=O)Nc2ccc(C(=O)N[C@@H](CC(N)=O)C(=O)Nc3ccc(C(=O)Nc4ccc(C(=O)Nc5ccc(C(=O)O)cc5)c(O)c4OC(C)C)cc3)cc2)ccc1C#N |  | ATCC29213 |  | 2 µg/mL
CO[C@H]1[C@H](O[C@H]([C@H]2O[C@@H](n3ccc(=O)[nH]c3=O)[C@H](O)[C@@H]2O)[C@H](NCCCNC(=O)[C@@H](NC(=O)[C@@H](NC(=O)N[C@H](C(=O)O)C(C)C)[C@@H]2CCNC(=N)N2)[C@@H](O)C(C)C)C(=O)O)O[C@H](CN)[C@H]1O |  | NEWMAN |  | > 32 µg/mL
CN(C)[C@@H]1C(O)=C(C(N)=O)C(=O)[C@@]2(O)C(O)=C3C(=O)c4c(O)cccc4[C@@](C)(O)[C@H]3C[C@@H]12 |  | NCTC8325 |  | 0.5 µM
CN(C)[C@@H]1C(O)=C(C(N)=O)C(=O)[C@@]2(O)C(O)=C3C(=O)c4c(O)cccc4[C@@](C)(O)[C@H]3C[C@@H]12 |  | 147 | clinical isolate | ≤ 0.1 µM
CCCCCCC#Cc1cncc(-c2nnc(SCc3ccc(Cl)cc3)n2C)c1 |  | MRSA | drug-resistant strain | ≥ 20 µg/mL
O=C(Cc1ccc(O)c(O)c1)NCCCCCCCC[P+](c1ccccc1)(c1ccccc1)c1ccccc1.[Br-] | broth dilution | ATCC43300 MRSA | 18 h | > 32 µg/mL
O=C(COC(=O)c1n[nH]c2ccccc12)Nc1ccc(N2CCCCC2)cc1 |  |  |  | > 128 µg/mL
CCOc1ccc(-c2nc3ccccc3n2Cc2ccccc2)cc1 | broth dilution | ATCC29213 MSSA |  | 64 µg/mL
CC1=NN(CNc2ccccc2[N+](=O)[O-])C(=O)C1=NNn1c(-c2ccccc2)nc2ccccc2c1=O | broth dilution |  | 24 h | 50.4 µM
O=C1NC(=S)S/C1=C\c1ccc(-c2ccc(N(c3ccccc3)c3ccccc3)cc2)c2ccccc12 | broth dilution | ATCC6538 |  | 500 µg/mL
CC(C)Oc1c(NC(=O)c2ccc(NC(=O)[C@H](CC(N)=O)NC(=O)c3ccc(NC(=O)c4ccc(C#N)cn4)cc3)cc2)ccc(C(=O)Nc2ccc(C(=O)O)cc2)c1O |  | ATCC29213 |  | ≤ 0.03 µg/mL
O=C(Nc1ccc2c(c1)OC(F)(F)O2)c1ccc(Cl)c(C(F)(F)F)c1 |  | NCTC8325 |  | 3 µM
